Data set [1] deals with RG2. Briefly: Uptake in HSV1 thymidine kinase expressing rat RG2TK+ cells. In kind it is ADME, cell-based. A digest of the protocol: (§1)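 Paired time-course uptake over 120 min in HSV1-tk transduced RG2TK+ and wild-type RG2 cells. Medium held 18F tracer (10 kBq/mL) with [3H]TdR (3.7 kBq/mL) and [14C]FIAU (0.37 kBq/mL) as references. 18F gamma-counted at once, 3H/14C by liquid scintillation 24-36 h later. Net accumulation rate, (mL medium/min)/g cells, taken from slope of (dpm/g cells)/(dpm/mL medium) vs time and normalized to TdR.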

Data set [2] relates to RG2. Briefly: Ratio of uptake in rat RG2TK+ cells to RG2 cells. In kind it is ADME, cell-based. An outline of the steps:
as §1

Data set [3] deals with RG2. Briefly: Uptake in rat RG2 cells. In kind it is ADME, cell-based. A digest of the protocol:
as §1

Data set [4] in a line: Partition coefficient, log P at pH 7.4. The conditions noted are these: octanol/water. Format: physicochemical. A digest of the protocol: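 Octanol/PBS shake-flask: 20 µL radiolabeled tracer in saline added to 0.5 mL each 1-octanol and PBS (pH 6.4, 7.0, 7.4, 8.4); vortexed 1 min, centrifuged 5 min; 20 µL of each layer weighed and 18F gamma-counted (400-550 keV). log P = log10(counts per g octanol / counts per g water).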

SMILES strings stand for the structures.

As to `Nc1nc(O)c2ncn(COC(CO)C[18F])c2n1` (stereo not drawn), the Drug uptake in the data set with RG2 [1] is 7.7 µL/min/mg; in the data set with RG2 [3] it was 0.4 µL/min/mg. For the same molecule, the Ratio in the data set with RG2 [2] stood at 19.

For the molecule `Nc1nc(=O)c2ncn(CCC(CO)C[18F])c2[nH]1` (stereo not drawn), the Drug uptake in the data set with RG2 [1] amounted to 22 µL/min/mg; in the data set on RG2 [3], 3.2 µL/min/mg. Besides, the Ratio in the data set with RG2 [2] was found to be 6.9.

On to `CCCc1cn([C@@H]2O[C@H](CO)[C@@H](O)[C@@H]2[18F])c(=O)[nH]c1=O`, for which the Drug uptake is 14 µL/min/mg in the data set with RG2 [1] and -1 µL/min/mg with RG2 [3]. In data set [4], this molecule returned a logD of 0.5.

`O=c1[nH][14c](=O)n([C@@H]2O[C@H](CO)[C@@H](O)[C@@H]2F)cc1I`: the Drug uptake with RG2 [1] worked out at 274 µL/min/mg; with RG2 [3], 48 µL/min/mg. The Ratio in the data set with RG2 [2] stood at 5.7. In data set [4], this molecule had a pH-dependent lipophilicity (logD) of -0.1.

In the case of `O=c1[nH]c(=O)n([C@@H]2O[C@H](CO)[C@@H](O)[C@@H]2F)cc1CC[18F]`, the Drug uptake in the data set with RG2 [1] turned out to be 290 µL/min/mg; in the data set with RG2 [3] it was 0.53 µL/min/mg. In addition, in the data set on RG2 [2], the Ratio is recorded as 550.

Take `O=c1[nH]c(=O)n([C@@H]2O[C@H](CO)[C@@H](O)[C@@H]2[18F])cc1C(F)(F)F`: the Drug uptake in the data set with RG2 [1] stood at 51 µL/min/mg; in the data set with RG2 [3], 4 µL/min/mg. The Ratio with RG2 [2] amounted to 13. The logD in data set [4] worked out at 0.03.

For the molecule `O=c1[nH]c(=O)n([C@@H]2O[C@H](CO)[C@@H](O)[C@@H]2[18F])cc1/C=C/Br`, the Drug uptake with RG2 [1] was 35 µL/min/mg; in the data set with RG2 [3], -1 µL/min/mg. Besides, the logD in data set [4] came to 1.02.

As usually defined, the logD is the decadic logarithm of the distribution of all forms, ionised or not, between an organic phase and buffer at a given pH.

Values taken from ChEMBL document CHEMBL1146180, “Synthesis and evaluation of [18F] labeled pyrimidine nucleosides for positron emission tomography imaging of herpes simplex virus 1 thymidine kinase gene expression” (J Med Chem, 2006).
